Data reported in ChEMBL document CHEMBL4414552, “Homotrimerization Approach in the Design of Thrombospondin-1 Mimetic Peptides with Improved Potency in Triggering Regulated Cell Death of Cancer Cells” (J Med Chem, 2019).
The source made the active and inactive calls. The calls are words filed in the database; no cut-off is given here. Square brackets hold non-standard residues; d marks the D form. Peptide text beside a SMILES is read from it. NMeR = CN[C@@H](CCCNC(=N)N)C(=O)O; Nle = CCCC[C@H](N)C(=O)O

Tests used:
[1] = Solubility of the compound in PBS with 0.05% Tween 20 and 1% DMSO; assay type: physicochemical; conditions: buffer
[2] = molecular target: T1, Leukocyte surface antigen CD47 (Homo sapiens, UniProt Q08722); assay: Binding affinity to CD47 in biotinylated human MEC1 cell membranes by biolayer interferometry
Summary of the method: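 Biotinylated membrane preparations from MEC-1 cells were loaded onto SuperStreptavidin biosensors. Binding was measured by bilayer interferometry (Octet RED96) in PBS with 0.2% BSA and 1% DMSO at 30 °C. Affinities are given as apparent Kd estimates.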

MEC1 [3] = assay: Cytotoxicity against human MEC1 cells assessed as induction of cell death at 200 uM after 6 hrs by annexin V/propidium iodide staining based flow cytometric analysis relative to control; assay type: functional
[4] = Aggregation property of the compound in water; assay type: physicochemical; conditions: buffer
Serum = assay: Aggregation property of the compound in human serum; assay type: ADME, cell-free
MEC1 [5] = assay: Cytotoxicity against human MEC1 cells assessed as induction of cell death after 2 hrs by annexin V/propidium iodide staining based flow cytometric analysis; assay type: functional; conditions: MEC1, 2 h, read-out: LC50 (the source's name)
Summary of the method: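 MEC-1 CLL cells (TP53-dysfunctional) maintained in Advanced RPMI 1640 with 10% fetal calf serum, 2 mM L-glutamine and penicillin–streptomycin. Peptide treatment for 2 h in complete medium. Ann-V-APC (0.1 μg/mL) and PI (0.5 μg/mL) staining, read by flow cytometry. Cell death taken as the sum of AnnV+/PI- and AnnV+/PI+ events. Mean ± SD of at least three independent experiments.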

[6] = Aggregation property of the compound in phosphate buffer; assay type: physicochemical
[7] = molecular target: T1, Leukocyte surface antigen CD47; assay: Agonist activity at CD47 in human MEC1 cells assessed as activation of PLCgamma1-induced calcium-mediated caspase-independent cell death at 200 uM after 2 hrs by microscopic method; assay type: cell-based
Summary of the method: (§1)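 MEC-1 CLL cells kept in Advanced RPMI 1640 with 10% FCS, 2 mM L-glutamine and penicillin–streptomycin. Cells were treated with peptide in complete medium for 2 h, then examined by light microscopy at 20X for morphology and cell aggregation.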

MEC1 [8] = assay: Induction of cell aggregation in human MEC1 at 200 uM after 2 hrs by microcopic method; assay type: functional, cell-based; summary of the method: as §1
MEC1 [9] = assay: Induction of cell death in human MEC1 cells at 50 uM in presence of extracellular calcium chelator BAPTA administered 30 mins post BAPTA treatment in serum-free medium by Annexin V-APC/propidium iodide staining based flow cytometric analysis; assay type: functional
MEC1 [10] = assay: Induction of cell death in human MEC1 cells at 50 uM in presence of PLCgamma1 inhibitor U73122 administered 1 hr post U73122 treatment in serum-free medium by annexin V-APC/propidium iodide staining based flow cytometric analysis; assay type: functional
Summary of the method: (§2)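 Peptide was then added at 5 or 50 μM in serum-free medium for 2 h. Cell death was read by Ann-V/PI flow cytometry and normalized to each peptide's control to give an index. Mean ± SD of at least two experiments.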

MEC1 [11] = assay: Induction of cell death in human MEC1 cells at 50 uM in presence of IP3R inhibitor 2-APB administered 1 hr post 2-APB treatment in serum-free medium by annexin V-APC/propidium iodide staining based flow cytometric analysis; assay type: functional; summary of the method: as §2
MEC1 [12] = assay: Induction of cell death in human MEC1 cells at 50 uM in presence of ryanodine inhibitor dantrolene administered 1 hr post dantrolene treatment in serum-free medium by annexin V-APC/propidium iodide staining based flow cytometric analysis; assay type: functional; summary of the method: as §2
A549 [13] = assay: Cytotoxicity against human A549 cells assessed as induction of cell death after 6 hrs by annexin V-APC/propidium iodide staining based flow cytometric analysis; assay type: functional; conditions: A549, 6 h, read-out: LC50 (the source's name)
Summary of the method: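 A549 cells kept in Advanced RPMI 1640 with 10% fetal calf serum, 2 mM L-glutamine and penicillin–streptomycin. Peptides at the indicated concentrations in this complete medium for 6 h. Cells stained with Ann-V-APC (0.1 μg/mL) and PI (0.5 μg/mL), then read by flow cytometry. Values are means ± SD of two independent experiments.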

A549 [14] = assay: Induction of cell death in human A549 cells at 100 uM in presence of PLCgamma1 inhibitor U73122 administered 1 hr post U73122 treatment in serum-free medium by annexin V-APC/propidium iodide staining based flow cytometric analysis; assay type: functional
Summary of the method: (§3)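 Peptide was then added at 10 or 100 μM in serum-free medium for 6 h. Cell death was read by Ann-V/PI flow cytometry and trypan blue counting. A cell death index was obtained by normalizing to each peptide's control. Mean ± SD of two experiments.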

A549 [15] = assay: Induction of cell death in human A549 cells at 100 uM in presence of IP3R inhibitor 2-APB administered 1 hr post 2-APB treatment in serum-free medium by annexin V-APC/propidium iodide staining based flow cytometric analysis; assay type: functional; summary of the method: as §3
A549 [16] = assay: Induction of cell death in human A549 cells at 100 uM in presence of extracellular calcium chelator BAPTA administered 30 mins post BAPTA treatment in serum-free medium by annexin V-APC/propidium iodide staining based flow cytometric analysis; assay type: functional
A549 [17] = assay: Induction of cell death in human A549 cells at 100 uM in presence of ryanodine inhibitor dantrolene administered 1 hr post dantrolene treatment in serum-free medium by annexin V-APC/propidium iodide staining based flow cytometric analysis; assay type: functional; summary of the method: as §3
A549 [18] = assay: Induction of cell death in human A549 cells at 100 uM in presence of ryanodine inhibitor dantrolene/PLCgamma1 inhibitor U73122/IP3R inhibitor 2-APB by annexin V-APC/propidium iodide staining based flow cytometric analysis; assay type: functional; summary of the method: as §3
A549 [19] = assay: Induction of cell death in human A549 cells at 100 uM administered 30 mins post Q-VD-OPh treatment in serum-free medium by propidium iodide staining based flow cytometric analysis; assay type: functional
A549 [20] = assay: Induction of cell death in human A549 cells assessed as reduction in cell index at 200 uM measured every minute for first 2 hrs followed by every hour for 24 hrs by RTCA analysis; assay type: functional, cell-based
A549 [21] = assay: Disruption of membrane integrity in human A549 cells assessed as increase in adenylate kinase release at 200 uM by ToxiLight bioassay; assay type: functional, cell-based
[22] = Aggregation property of the compound in pure water; assay type: physicochemical; conditions: buffer
MEC1 [23] = assay: Induction of cell death in human MEC1 cells at 50 uM in presence of caspase inhibitor Q-VD-OPH administered 30 mins post Q-VD-OPH treatment in serum-free medium by Annexin V-APC/propidium iodide staining based flow cytometric analysis; assay type: functional
MEC1 [24] = assay: Induction of cell death in human MEC1 cells at 50 uM in presence of ryanodine inhibitor dantrolene/PLCgamma1 inhibitor U73122/IP3R inhibitor 2-APB by annexin V-APC/propidium iodide staining based flow cytometric analysis; assay type: functional; summary of the method: as §2

T1 sequence (Q08722 whole entry): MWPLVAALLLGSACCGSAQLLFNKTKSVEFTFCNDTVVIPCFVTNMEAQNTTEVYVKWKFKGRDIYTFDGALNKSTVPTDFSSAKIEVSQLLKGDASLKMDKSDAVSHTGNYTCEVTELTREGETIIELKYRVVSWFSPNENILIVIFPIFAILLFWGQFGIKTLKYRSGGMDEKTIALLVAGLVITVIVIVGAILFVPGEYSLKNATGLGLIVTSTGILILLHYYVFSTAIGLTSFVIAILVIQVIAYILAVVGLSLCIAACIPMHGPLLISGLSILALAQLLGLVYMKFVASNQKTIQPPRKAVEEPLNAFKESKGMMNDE

CCCC[C@H](NC(=O)[C@@H](NC(=O)[C@@H](NC(=O)[C@H](Cc1ccc(O)cc1)NC(=O)[C@H](Cc1ccccc1)NC(=O)[C@H](CCCNC(=N)N)N(C)C(=O)[C@H](N)CCCCN)C(C)C)C(C)C)C(=O)N[C@@H](Cc1c[nH]c2ccccc12)C(=O)N[C@@H](CCCCN)C(=O)N[C@H](CCCCN)C(=O)O (H-[dK][NMeR]FYVV[Nle]WK[dK]-OH)
solubility [1]: Soluble | Kd [2]: 8.6 µM | Activity (MEC1 [3]): 59% | Activity [4]: Not Active | Activity (Serum): Not Active | CC50 (MEC1 [5]): 200 µM | Activity [6]: Not Active | Activity [7]: Active | Activity (MEC1 [8]): inactive | Activity (MEC1 [9]): inactive | Activity (MEC1 [10]): inactive | Activity (MEC1 [11]): inactive | Activity (MEC1 [12]): inactive | CC50 (A549 [13]): 200 µM | Activity (A549 [14]): inactive | Activity (A549 [15]): inactive | Activity (A549 [16]): inactive | Activity (A549 [17]): inactive | Activity (A549 [18]): inactive | Activity (A549 [19]): inactive | Activity (A549 [20]): Active | Activity (A549 [21]): Active | Activity [22]: Not Active | Activity (MEC1 [23]): inactive | Activity (MEC1 [24]): inactive
